Reference: ChEMBL document CHEMBL5126597, “Indazole MRL-871 interacts with PPARγ via a binding mode that induces partial agonism” (Bioorg Med Chem, 2022)
Activity calls are given as the source filed them. The calls are words filed in the database; no cut-off is given here.

Key:
[1] = Stabilization of PPARgamma LBD (unknown origin)/FITC-labeled PGC-1alpha (unknown origin) protein-protein interaction assessed as dissociation constant by fluorescence anisotropy assay; set-up: species or system Homo sapiens
Method in brief: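 Fluorescence anisotropy coactivator interaction assay: PPARγ LBD titrated to fluorophore-labelled PGC-1α peptide (10 nM) with DMSO or ligand at 10 µM. n = 3; representative data shown as mean ± s.d.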

[2] = molecular target: T1, Peroxisome proliferator-activated receptor gamma (Homo sapiens) (UniProt P37231); test: Stabilization of PPARgamma LBD (unknown origin) assessed as change in melting temperature in presence of SR16832 by differential scanning fluorimetry
T1 sequence (whole entry): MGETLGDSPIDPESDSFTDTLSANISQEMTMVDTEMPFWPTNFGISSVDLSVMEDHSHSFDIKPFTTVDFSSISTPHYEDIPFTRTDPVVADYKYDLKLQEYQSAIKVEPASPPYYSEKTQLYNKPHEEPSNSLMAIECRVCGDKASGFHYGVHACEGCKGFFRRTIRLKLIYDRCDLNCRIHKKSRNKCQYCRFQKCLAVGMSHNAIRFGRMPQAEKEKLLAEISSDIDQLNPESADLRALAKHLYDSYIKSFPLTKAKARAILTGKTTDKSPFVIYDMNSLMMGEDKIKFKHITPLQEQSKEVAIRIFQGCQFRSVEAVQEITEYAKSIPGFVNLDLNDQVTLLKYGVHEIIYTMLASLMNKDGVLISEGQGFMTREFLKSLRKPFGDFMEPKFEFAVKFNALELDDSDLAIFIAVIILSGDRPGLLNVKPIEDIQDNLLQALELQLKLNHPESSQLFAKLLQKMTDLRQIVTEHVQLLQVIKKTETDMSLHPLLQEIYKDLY

[3] = molecular target: T1, Peroxisome proliferator-activated receptor gamma (Homo sapiens); test: Stabilization of PPARgamma LBD (unknown origin) assessed as change in melting temperature in presence of GW9662 by differential scanning fluorimetry
[4] = molecular target: T1, Peroxisome proliferator-activated receptor gamma (Homo sapiens); test: Stabilization of PPARgamma LBD (unknown origin) assessed as change in melting temperature by differential scanning fluorimetry
[5] = molecular target: T1, Peroxisome proliferator-activated receptor gamma (Homo sapiens); test: Binding affinity to PPARgamma LBD (unknown origin) assessed as increase in thermal stability by differential scanning fluorimetry; details: filed as partial agonist
[6] = molecular target: T1, Peroxisome proliferator-activated receptor gamma (Homo sapiens); test: Stabilization of PPARgamma LBD (unknown origin) assessed as melting temperature at 14 uM by differential scanning fluorimetry
Method in brief: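 Differential scanning fluorimetry of PPARγ LBD (3.5 µM) with or without ligand at 14 µM (four equivalents) to obtain melting temperature. n ≥ 3, mean ± s.d.; with vs without compound compared by unpaired t-test.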

Kd [1] | ΔTm [2] | ΔTm [3] | ΔTm [4] | Activity [5] | Tm [6] | SMILES
370 nM | -0.1 °C | 0 °C |  |  |  | CN(CCOc1ccc(CC2SC(=O)NC2=O)cc1)c1ccccn1 (stereo not given) [ROSIGLITAZONE]
 |  |  | 4.4 °C |  |  | COc1ccc2nccc(NC(=O)c3cc([N+](=O)[O-])ccc3Cl)c2c1
710 nM | -0.6 °C | 1.1 °C |  | Active | 50.2 °C | O=C(O)c1ccc(-c2nn(C(=O)c3c(Cl)cccc3C(F)(F)F)c3ccccc23)cc1
 |  |  | 3.9 °C |  |  | O=C(Nc1ccccc1)c1cc([N+](=O)[O-])ccc1Cl
